Laboratory results from ChEMBL document CHEMBL4699571, “Synthesis of Natural and Unnatural Quinolones Inhibiting the Growth and Motility of Bacteria” (2020).
One block for each compound: values may come before it. Activity calls are given as the source filed them. No cut-off for these calls is given here.

Legend:
Pseudomonas aeruginosa [1] = experiment: Antimicrobial activity against Pseudomonas aeruginosa ATCC 15692 assessed as reduction in microbial growth at 1.1 to 33.4 ug/ml after 24 hrs by broth microdilution method; format: functional, organism-based; details: dose microg/ml 1.1-33.4, time 24.0 hrs
Outline: (§1)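 P. aeruginosa growth-inhibition assay in broth. Each compound was tested at final concentrations of 1.1, 2.1, 4.2, 8.4, 16.7 and 33.4 μg/mL. The read-out is the extent of growth inhibition at each concentration.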

Bacillus spizizenii [2] = experiment: Inhibition of swarming motility of Bacillus subtilis subsp. spizizenii ATCC 6633 at 10 uM after 24 hrs; format: functional, organism-based
Pseudomonas aeruginosa [3] = experiment: Antimicrobial activity against Pseudomonas aeruginosa ATCC 15692 assessed as reduction in microbial growth at 2.1 to 33.4 ug/ml after 24 hrs by broth microdilution method relative to control; format: functional; details: dose microg/ml 2.1-33.4; outline: as §1
Pseudomonas aeruginosa [4] = experiment: Antimicrobial activity against Pseudomonas aeruginosa ATCC 15692 assessed as reduction in microbial growth at 0.25 times of MIC concentration after 2 to 24 hrs by time kill assay; format: functional, organism-based; details: time 2.0 hrs
Outline: (§2)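 Time-kill study against P. aeruginosa with compound at 1/4 MIC, MIC and 4 × MIC. Viable counts were followed as log CFU over a 24 h period, with sampling from 2 h onward. Ciprofloxacin served as the positive control.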

Bacillus spizizenii [5] = experiment: Antimicrobial activity against Bacillus subtilis subsp. spizizenii ATCC 6633 assessed as zone of inhibition at 2 mg/ml after 24 hrs by agar well diffusion method; format: functional; details: for zone of inhibition at 2000 µg/mL: read-out: DIZ
Outline: (§3)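 Preliminary agar well-diffusion screen run against a panel of eight Gram-positive and Gram-negative test microbes.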

Pseudomonas aeruginosa [6] = experiment: Antimicrobial activity against Pseudomonas aeruginosa ATCC 15692 assessed as reduction in microbial growth after 24 hrs by broth microdilution method; format: functional; outline: as §1
[7] = tested on: Staphylococcus epidermidis; experiment: Antimicrobial activity against Staphylococcus epidermidis ATCC 14990 assessed as zone of inhibition at 2 mg/ml after 24 hrs by agar well diffusion method; format: functional; details: for zone of inhibition at 2000 µg/mL: read-out: DIZ; outline: as §3
Pseudomonas aeruginosa [8] = experiment: Antimicrobial activity against Pseudomonas aeruginosa ATCC 15692 assessed as zone of inhibition at 2 mg/ml after 24 hrs by agar well diffusion method; format: functional; details: for zone of inhibition at 2000 µg/mL: read-out: DIZ; outline: as §3
Pseudomonas aeruginosa [9] = experiment: Antimicrobial activity against Pseudomonas aeruginosa ATCC 15692 assessed as reduction in microbial growth at MIC concentration after 10 hrs by time kill assay; format: functional, organism-based; outline: as §2
Pseudomonas aeruginosa [10] = experiment: Antimicrobial activity against Pseudomonas aeruginosa ATCC 15692 assessed as reduction in microbial growth at 4 times of MIC concentration after 24 hrs by time kill assay; format: functional, organism-based; outline: as §2
Staphylococcus aureus = experiment: Antimicrobial activity against Staphylococcus aureus ATCC 12600 assessed as zone of inhibition at 2 mg/ml after 24 hrs by agar well diffusion method; format: functional; details: for zone of inhibition at 2000 µg/mL: read-out: DIZ; outline: as §3

Compound: O=c1cc(Cc2ccccc2)[nH]c2ccccc12
- Activity (Pseudomonas aeruginosa [1]): inactive
- swarming motility inhibition (active/not active) (Bacillus spizizenii [2]): Active

Compound: CSC(SC)c1c(C)c2ccccc2[nH]c1=O
- Activity (Pseudomonas aeruginosa [1]): inactive
- swarming motility inhibition (active/not active) (Bacillus spizizenii [2]): inactive

- MIC (Pseudomonas aeruginosa [6]): 33 µg/mL
Compound: CCCC/C=C/Cc1cc(=O)c2ccccc2[nH]1
- inhibition (INH) (Pseudomonas aeruginosa [3]): 37%
- Activity (Pseudomonas aeruginosa [4]): Active
- zone of inhibition at 2000 µg/mL (Bacillus spizizenii [5]): 9 mm
- Activity (Pseudomonas aeruginosa [1]): Active
- swarming motility inhibition (active/not active) (Bacillus spizizenii [2]): Active
- zone of inhibition at 2000 µg/mL [7]: 24 mm
- zone of inhibition at 2000 µg/mL (Pseudomonas aeruginosa [8]): 35 mm
- Activity (Pseudomonas aeruginosa [9]): Active
- Activity (Pseudomonas aeruginosa [10]): Active
- zone of inhibition at 2000 µg/mL (Staphylococcus aureus): 9 mm

Compound: CN[C@H](CC(C)C)C(=O)N[C@H]1C(=O)N[C@@H](CC(N)=O)C(=O)N[C@H]2C(=O)N[C@H]3C(=O)N[C@H](C(=O)N[C@H](C(=O)O)c4cc(O)cc(O)c4-c4cc3ccc4O)[C@H](O)c3ccc(c(Cl)c3)Oc3cc2cc(c3O[C@@H]2O[C@H](CO)[C@@H](O)[C@H](O)[C@H]2O[C@H]2C[C@](C)(N)[C@H](O)[C@H](C)O2)Oc2ccc(cc2Cl)[C@H]1O [VANCOMYCIN]
- zone of inhibition at 2000 µg/mL (Bacillus spizizenii [5]): 19 mm

Compound: CCOC(OCC)c1c(C)c2ccccc2[nH]c1=O
- swarming motility inhibition (active/not active) (Bacillus spizizenii [2]): inactive

Compound: CCS/C=C/c1cc(=O)c2ccccc2[nH]1
- diameter of the inhibition zone (DIZ) (Bacillus spizizenii [5]): inactive
- Activity (Pseudomonas aeruginosa [1]): inactive
- swarming motility inhibition (active/not active) (Bacillus spizizenii [2]): inactive
- diameter of the inhibition zone (DIZ) [7]: inactive
- diameter of the inhibition zone (DIZ) (Pseudomonas aeruginosa [8]): inactive
- zone of inhibition at 2000 µg/mL (Staphylococcus aureus): 13 mm

Compound: CCSCc1c(C)c2ccccc2[nH]c1=O
- swarming motility inhibition (active/not active) (Bacillus spizizenii [2]): Active

Compound: CCO/C=C/c1cc(=O)c2ccccc2[nH]1
- swarming motility inhibition (active/not active) (Bacillus spizizenii [2]): inactive

Compound: Cn1c(Cc2ccccc2)cc(=O)c2ccccc21
- Activity (Pseudomonas aeruginosa [1]): inactive
- swarming motility inhibition (active/not active) (Bacillus spizizenii [2]): inactive

Compound: CS/C=C\c1cc(=O)c2ccccc2[nH]1
- swarming motility inhibition (active/not active) (Bacillus spizizenii [2]): inactive

Compound: CSc1ccc(Cc2cc(=O)c3ccccc3[nH]2)cc1
- diameter of the inhibition zone (DIZ) (Bacillus spizizenii [5]): inactive
- Activity (Pseudomonas aeruginosa [1]): inactive
- swarming motility inhibition (active/not active) (Bacillus spizizenii [2]): Active
- diameter of the inhibition zone (DIZ) [7]: inactive
- zone of inhibition at 2000 µg/mL (Pseudomonas aeruginosa [8]): 29 mm
- diameter of the inhibition zone (DIZ) (Staphylococcus aureus): inactive

Compound: CCCC/C=C/Cc1cc(=O)c2ccccc2n1C
- swarming motility inhibition (active/not active) (Bacillus spizizenii [2]): Active

Compound: CO/C=C/c1cc(=O)c2ccccc2[nH]1
- swarming motility inhibition (active/not active) (Bacillus spizizenii [2]): inactive

Compound: CCSC(SCC)c1c(C)c2ccccc2[nH]c1=O
- Activity (Pseudomonas aeruginosa [1]): inactive
- swarming motility inhibition (active/not active) (Bacillus spizizenii [2]): inactive

Compound: Cc1c(CN(C)C)c(=O)[nH]c2ccccc12
- swarming motility inhibition (active/not active) (Bacillus spizizenii [2]): Active

Compound: CSCc1c(C)c2ccccc2[nH]c1=O
- swarming motility inhibition (active/not active) (Bacillus spizizenii [2]): Active

Compound: COC(OC)c1c(C)c2ccccc2[nH]c1=O
- swarming motility inhibition (active/not active) (Bacillus spizizenii [2]): inactive

Compound: CS/C=C/c1cc(=O)c2ccccc2[nH]1
- zone of inhibition at 2000 µg/mL (Bacillus spizizenii [5]): 23 mm
- Activity (Pseudomonas aeruginosa [1]): inactive
- swarming motility inhibition (active/not active) (Bacillus spizizenii [2]): inactive
- diameter of the inhibition zone (DIZ) [7]: inactive
- diameter of the inhibition zone (DIZ) (Pseudomonas aeruginosa [8]): inactive
- diameter of the inhibition zone (DIZ) (Staphylococcus aureus): inactive

Compound: CSc1ccc(Cc2cc(=O)c3ccccc3n2C)cc1
- diameter of the inhibition zone (DIZ) (Bacillus spizizenii [5]): inactive
- Activity (Pseudomonas aeruginosa [1]): inactive
- swarming motility inhibition (active/not active) (Bacillus spizizenii [2]): Active
- diameter of the inhibition zone (DIZ) [7]: inactive
- zone of inhibition at 2000 µg/mL (Pseudomonas aeruginosa [8]): 36 mm
- diameter of the inhibition zone (DIZ) (Staphylococcus aureus): inactive

Compound: CC1(C)S[C@@H]2[C@H](NC(=O)[C@H](N)c3ccccc3)C(=O)N2[C@H]1C(=O)O [AMPICILLIN]
- zone of inhibition at 2000 µg/mL [7]: 29 mm
- zone of inhibition at 2000 µg/mL (Staphylococcus aureus): 39 mm

Compound: O=C(O)c1cn(C2CC2)c2cc(N3CCNCC3)c(F)cc2c1=O [CIPROFLOXACIN]
- zone of inhibition at 2000 µg/mL (Pseudomonas aeruginosa [8]): 35 mm

Compound: COCc1c(C)c2ccccc2[nH]c1=O
- swarming motility inhibition (active/not active) (Bacillus spizizenii [2]): Active
